Test results reported in ChEMBL document CHEMBL4017549, “Structural Basis of Inhibition of ERα-Coactivator Interaction by High-Affinity N-Terminus Isoaspartic Acid Tethered Helical Peptides” (J Med Chem, 2017).

What was measured:
Vitamin D3 receptor = target: T1, Vitamin D3 receptor (Homo sapiens, UniProt P11473); assay: Binding affinity to recombinant human GST-tagged VDR LBD (156 to 453 residues) expressed in Echerichia coli BL21 star (DE3) after 40 mins in presence of vitamin D3 by fluorescence polarization assay
T1 sequence (P11473 whole entry): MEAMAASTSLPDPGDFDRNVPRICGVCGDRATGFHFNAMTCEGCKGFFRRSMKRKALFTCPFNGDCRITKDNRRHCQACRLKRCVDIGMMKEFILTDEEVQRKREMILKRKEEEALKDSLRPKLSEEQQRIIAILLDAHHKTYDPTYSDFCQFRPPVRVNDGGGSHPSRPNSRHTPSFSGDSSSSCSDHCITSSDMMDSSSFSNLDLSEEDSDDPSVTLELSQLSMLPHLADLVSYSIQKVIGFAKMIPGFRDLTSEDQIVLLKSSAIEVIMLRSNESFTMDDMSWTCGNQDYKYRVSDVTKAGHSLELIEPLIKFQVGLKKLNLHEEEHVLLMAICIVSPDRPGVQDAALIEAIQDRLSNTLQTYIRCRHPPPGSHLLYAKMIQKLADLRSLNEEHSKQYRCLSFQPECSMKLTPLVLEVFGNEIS
Outline: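 GST-VDR LBD titrated into 10 nM final FITC-labelled peptide in 20 mM Tris-HCl pH 8.0, 150 mM NaCl, 5% glycerol, 1 mM TCEP containing 10 μM vitamin D3. 40 min dark incubation, polarization at 298 K (ex 480/em 535 nm). KD by nonlinear regression.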

[1] = Drug uptake in human MCF7 cells at 5 uM after 3 hrs in presence of 10 nM E2 by DAPI-staining based confocal laser scanning microscopic analysis; conditions: mcf7, 3 h
Estrogen receptor beta = Estrogen receptor beta (Homo sapiens, UniProt Q92731); assay: Binding affinity to recombinant human GFP-fused ERbeta LBD (259 to 498 residues) expressed in Escherichia coli BL21(DE3) after 40 mins in presence of 17beta-estradiol by fluorescence polarization assay
Outline: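 FITC-labelled peptide at 10 nM final, titrated with increasing purified LBD (ERβ LBD carrying C334S, C369S, C481S) in 20 mM Tris-HCl pH 8.0, 150 mM NaCl, 5% glycerol, 1 mM TCEP with 10 μM 17β-estradiol. Incubated 40 min in the dark, polarization read at 298 K (ex 480/em 535 nm). KD from nonlinear regression of polarization versus protein concentration.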

Estrogen receptor = target: T2, Estrogen receptor (Homo sapiens, UniProt P03372); assay: Binding affinity to recombinant human GFP-fused ERalpha LBD (301 to 553 residues) expressed in Escherichia coli BL21(DE3) after 40 mins in presence of 17beta-estradiol by fluorescence polarization assay
T2 sequence (P03372 whole entry): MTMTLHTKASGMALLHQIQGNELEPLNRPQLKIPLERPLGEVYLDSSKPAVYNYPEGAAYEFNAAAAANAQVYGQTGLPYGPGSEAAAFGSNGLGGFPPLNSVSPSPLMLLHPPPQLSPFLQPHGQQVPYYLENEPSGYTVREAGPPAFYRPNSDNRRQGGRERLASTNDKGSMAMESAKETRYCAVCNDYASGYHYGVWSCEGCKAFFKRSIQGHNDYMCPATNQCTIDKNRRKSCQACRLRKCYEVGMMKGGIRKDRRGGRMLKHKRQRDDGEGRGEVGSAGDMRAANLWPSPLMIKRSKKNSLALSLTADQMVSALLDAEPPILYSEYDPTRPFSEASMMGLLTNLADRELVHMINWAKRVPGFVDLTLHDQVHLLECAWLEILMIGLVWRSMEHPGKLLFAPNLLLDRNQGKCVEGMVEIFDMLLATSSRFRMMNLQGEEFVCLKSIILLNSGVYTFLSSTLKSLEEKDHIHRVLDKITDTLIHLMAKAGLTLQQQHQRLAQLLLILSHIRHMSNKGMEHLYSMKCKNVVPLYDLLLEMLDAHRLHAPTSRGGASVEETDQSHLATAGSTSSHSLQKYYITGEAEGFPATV

Progesterone receptor = target: T3, Progesterone receptor (Homo sapiens, UniProt P06401); assay: Binding affinity to recombinant human GST-tagged PGR LBD (678 to 933 residues) expressed in Escherichia coli BL21 star(DE3) after 40 mins in presence of progesterone by fluorescence polarization assay
T3 sequence (P06401 whole entry): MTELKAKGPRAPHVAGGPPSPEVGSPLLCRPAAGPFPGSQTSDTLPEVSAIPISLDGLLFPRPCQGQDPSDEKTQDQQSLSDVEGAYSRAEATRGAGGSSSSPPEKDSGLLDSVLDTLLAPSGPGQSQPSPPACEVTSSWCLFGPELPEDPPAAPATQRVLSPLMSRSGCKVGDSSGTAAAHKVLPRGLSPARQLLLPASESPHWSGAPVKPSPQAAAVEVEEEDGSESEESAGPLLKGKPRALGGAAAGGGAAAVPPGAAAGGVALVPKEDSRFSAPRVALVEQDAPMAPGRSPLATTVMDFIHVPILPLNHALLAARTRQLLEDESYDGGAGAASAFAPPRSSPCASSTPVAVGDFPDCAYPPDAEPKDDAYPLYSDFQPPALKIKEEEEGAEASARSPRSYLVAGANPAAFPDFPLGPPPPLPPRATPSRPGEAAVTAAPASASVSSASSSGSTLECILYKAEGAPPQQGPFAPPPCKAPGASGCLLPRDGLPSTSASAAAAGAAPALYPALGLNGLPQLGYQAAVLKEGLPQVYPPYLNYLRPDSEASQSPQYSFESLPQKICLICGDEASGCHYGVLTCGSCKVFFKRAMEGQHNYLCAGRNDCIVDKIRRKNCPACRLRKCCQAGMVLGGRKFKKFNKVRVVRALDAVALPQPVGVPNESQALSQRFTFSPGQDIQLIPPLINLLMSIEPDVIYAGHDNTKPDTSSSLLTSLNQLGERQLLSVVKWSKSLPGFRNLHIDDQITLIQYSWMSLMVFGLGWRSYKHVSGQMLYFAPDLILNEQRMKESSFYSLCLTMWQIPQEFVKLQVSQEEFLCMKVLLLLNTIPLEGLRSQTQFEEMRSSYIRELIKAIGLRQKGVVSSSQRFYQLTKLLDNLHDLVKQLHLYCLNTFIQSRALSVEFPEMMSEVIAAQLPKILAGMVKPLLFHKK
Outline: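 FITC-labelled peptide at 10 nM final with increasing GST-PgR LBD in 20 mM Tris-HCl pH 8.0, 150 mM NaCl, 5% glycerol, 1 mM TCEP plus 10 μM progesterone. 40 min dark incubation, polarization at 298 K (ex 480/em 535 nm). KD by nonlinear regression against protein concentration.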

Homo sapiens = species: Homo sapiens; assay: Selectivity ratio of Kd for recombinant human GST-tagged PGR LBD ([…] residues) to Kd for recombinant human ERalpha LBD (301 to 553 residues)
Outline: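 Ratio of KD values, each from fluorescence polarization of 10 nM FITC-peptide titrated with the respective LBD after 40 min in the dark at 298 K, with the matching ligand in buffer (10 μM 17β-estradiol, progesterone or vitamin D3).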

Estrogen receptor beta, sequence (Q92731 whole entry, the tested form may be a part): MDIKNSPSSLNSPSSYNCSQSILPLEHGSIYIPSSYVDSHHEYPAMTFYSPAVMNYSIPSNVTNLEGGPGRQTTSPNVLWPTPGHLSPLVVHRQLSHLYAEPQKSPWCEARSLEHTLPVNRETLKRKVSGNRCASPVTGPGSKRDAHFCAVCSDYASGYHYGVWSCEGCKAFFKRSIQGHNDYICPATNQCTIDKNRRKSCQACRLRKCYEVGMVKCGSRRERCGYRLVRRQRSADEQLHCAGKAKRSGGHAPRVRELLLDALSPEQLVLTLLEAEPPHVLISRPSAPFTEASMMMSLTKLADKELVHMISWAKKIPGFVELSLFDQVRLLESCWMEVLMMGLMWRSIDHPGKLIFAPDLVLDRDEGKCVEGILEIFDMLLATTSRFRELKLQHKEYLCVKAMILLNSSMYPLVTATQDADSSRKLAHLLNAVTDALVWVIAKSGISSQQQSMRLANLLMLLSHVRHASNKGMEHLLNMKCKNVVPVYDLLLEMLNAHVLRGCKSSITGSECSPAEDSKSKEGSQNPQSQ

Kd (Vitamin D3 receptor): > 2000 nM | Drug uptake [1]: Active | Kd (Estrogen receptor beta): 297 nM | Kd (Estrogen receptor): 67 nM | Kd (Progesterone receptor): 248 nM | Selectivity ratio (Homo sapiens): 3.7
SMILES: CC[C@H](C)[C@@H]1NC(=O)C[C@H](NC(=O)[C@H](CCCNC(=N)N)NC(=O)CCNC(=S)Nc2ccc3c(c2)C(=O)OC32c3ccc(O)cc3Oc3cc(O)ccc32)C(=O)NCC(C(=O)N[C@@H](CCCNC(=N)N)C(=O)NC(CC(C)(C)C)C(=O)NC(CC(C)(C)C)C(=O)N[C@@H](CCC(N)=O)C(N)=O)NC(=O)C(CC(C)(C)C)NC1=O (stereo partly specified)
